According to PMC6930011 (Journal of the American Chemical Society, 2019):
Where no end group is shown, it is not given here.

What was measured:
hPTHR1 = assay: Washout assay of cAMP signaling duration; type: cell-based, human; details: excess PTHR1 antagonist (D)Trp^12,Tyr^34-bPTH(7-34) during washout; 1 nM agonist
Procedure, shortened: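 HEK293 cells stably expressing hPTHR1, with β-arrestin at endogenous levels, were stimulated with 1 nM agonist for a defined period. Agonist was then washed off and cAMP monitored during the ligand-off phase, with excess antagonist present after washout and, in some runs, BA1 added as well. Output was area under curve, normalized to PTH(1-34)-NH2 at 1 nM. Data were mean ± s.e.m. from n = 3–4 independent experiments, compared by one-way ANOVA.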

PTHR1 = type: cell-based; details: HEK293 cells stably expressing HA-tagged PTHR1
human PTHR1 = assay: cAMP production, GloSensor assay in HEK-293 cells stably expressing human PTHR1; type: cell-based; details: relative to PTH(1-34)-NH2; Figure S2

Substance | effect of antagonist after washout on duration and extent of cAMP production (hPTHR1) | co-IP of the PTHR1 and endogenous β-arrestin (PTHR1) | potency in stimulating cAMP production, fold less potent than PTH(1-34)-NH2 (human PTHR1)
PTH(1-34)-NH2 | only a modest drop | effectively induced co-IP | 
Trp^1-PTHrP(1-36)-NH2 (WVSEHQLLHDKGKSIQDLRRRFFLHHLIAEIHTAEI-NH2; UniProt P12272 37-72, looked up, variant A1W) |  |  | ~ 5 fold
Tyr^1-PTH(1-34)-NH2 (YVSEIQLMHNLGKHLNSMERVEWLRKKLQDVHNF-NH2; UniProt P01270 32-65, looked up, variant S1Y) |  |  | ~ 5 fold
